Assay results reported in publication PMC6371780 (ACS chemical neuroscience, 2018).
Like-named read-outs stand apart in the source and are kept apart here. Blank lines part the entries; values can stand above or below the molecule they belong to.

How the values were obtained:
COX-1 [1] = conditions: cited from earlier work
COX-1 [2] = conditions: cited from earlier work; for IC50: read-out: IC50 COX-1 monkey
COX-2 [3] = conditions: read-out: IC50 COX-2 monkey; cited from earlier work
COX-1 [4] = conditions: cited from earlier work; remark: listed apart in the source
COX-1 [5] = target: T1, COX-1 (Macaca mulatta, UniProt F6S984); assay: paired baseline/preblock PET experiments with [11C]PS13 in rhesus monkey; format: in vivo, rhesus monkey (Macaca mulatta); conditions: for peak whole-brain radioactivity of [11C]PS13 after administration of blocker: blocker i.v. before [11C]PS13: PS13 1 mg/kg, KTP-Me 3 mg/kg, MC1 0.3 mg/kg; for whole-brain radioactivity of [11C]PS13 after administration of blocker: 45 min after radioligand, PS13 1 mg/kg, KTP-Me 3 mg/kg i.v.; for decline of whole-brain radioactivity from peak / radioactivity in whole brain: 45 min after injection
T1 sequence (F6S984 25-599): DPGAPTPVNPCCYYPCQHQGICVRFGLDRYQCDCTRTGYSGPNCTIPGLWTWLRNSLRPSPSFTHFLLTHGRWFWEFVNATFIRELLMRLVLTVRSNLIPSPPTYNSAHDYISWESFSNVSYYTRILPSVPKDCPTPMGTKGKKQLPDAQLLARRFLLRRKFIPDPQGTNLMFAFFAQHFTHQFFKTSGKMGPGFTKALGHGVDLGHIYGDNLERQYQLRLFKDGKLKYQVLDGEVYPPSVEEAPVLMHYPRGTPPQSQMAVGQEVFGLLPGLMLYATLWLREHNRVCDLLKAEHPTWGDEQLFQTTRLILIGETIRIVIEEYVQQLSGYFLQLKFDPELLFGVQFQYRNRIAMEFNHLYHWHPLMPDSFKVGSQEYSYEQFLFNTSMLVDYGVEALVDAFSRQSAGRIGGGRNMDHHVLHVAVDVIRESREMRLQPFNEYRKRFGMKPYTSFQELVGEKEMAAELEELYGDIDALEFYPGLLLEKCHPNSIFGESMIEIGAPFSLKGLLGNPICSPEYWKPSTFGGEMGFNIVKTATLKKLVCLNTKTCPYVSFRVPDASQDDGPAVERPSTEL
In short: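 Male rhesus monkeys (7.5–12.8 kg) received an i.v. bolus of radioligand (212 ± 37 MBq; 114 ± 74 GBq/μmol) over 1 min. A baseline scan was followed more than 3 h later by a blocking scan, with inhibitor given i.v. minutes before radioligand. Scans were corrected for attenuation and scatter, and frames ran from 30 s to 10 min. Whole-brain (gray matter) time–activity curves were expressed as SUV.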

COX-1 [6] = target: T1, COX-1; assay: kinetic modeling of PET data; format: in vivo, rhesus monkey; conditions: for reduction of [11C]PS13 brain regional VT values by preadministration: KTP-Me 3 mg/kg, MC1 0.3 mg/kg i.v.; for VND of [11C]PS13 (x-axis intercept of Lassen plot), by blocker experiment: PS13 1 mg/kg or KTP-Me 3 mg/kg as blocker
In short: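 Each baseline scan was followed >3 h later by a blocking scan, with blocker given as an i.v. bolus 5–10 min before radioligand. Femoral arterial samples were taken every 15 s to 120 s, then at 3–120 min, and parent radioligand was measured by reversed-phase radio-HPLC. VT was estimated by voxel-level Logan analysis, uncorrected for blood volume, with identifiability as % SE. A Lassen plot of regional VT gave occupancy from its slope and VND from its x-intercept.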

[7] = cited from earlier work
[8] = radioligand stability in monkey whole blood and plasma in vitro; format: in vitro ADME; conditions: monkey whole blood or plasma, 30 min, room temperature
In short: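 Formulated radioligand was incubated with monkey whole blood or plasma at room temperature for at least 30 min. Blood was lysed with water, and samples were deproteinized with acetonitrile and centrifuged at 10 000g. Supernatants were analysed by reversed-phase radio-HPLC, and precipitates were γ-counted for extraction efficiency. Stability was taken as the % unchanged radioligand divided by radiochemical purity.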

[9] = plasma free fraction by ultrafiltration, pooled human plasma; format: in vitro ADME; conditions: pooled (standard) human plasma
In short: (§1)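 Free fraction was measured in triplicate by ultrafiltration through membrane filters, with filtrate radioactivity read by γ-counting. Plasma was venous plasma from each monkey, or pooled human arterial plasma stored at −80 °C. The human plasma served as the standard for normalization across studies.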

[10] = log D by partition between n-octanol and sodium phosphate buffer; format: physicochemical; conditions: n-octanol / sodium phosphate buffer 0.15 M, pH 7.4
In short: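 Radioligand partitioned between n-octanol and 0.15 M sodium phosphate buffer, pH 7.4. Radioactivity in each phase counted by γ-counter. Buffer-phase radioactivity corrected for parent fraction by reversed-phase radio-HPLC on a C18 column.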

[11] = plasma free fraction by ultrafiltration, monkey plasma; format: in vitro ADME
In short: as §1

[12] = baseline PET brain time-activity curves in rhesus monkey; format: in vivo, rhesus monkey (Macaca mulatta); conditions: for decline of whole-brain radioactivity from peak / radioactivity concentration in whole brain: at 85 min; for peak radioactivity concentration in whole brain / time of peak radioactivity concentration in whole brain: i.v. radioligand
In short: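 Male rhesus monkeys (7.5–12.8 kg) were given ketamine (10 mg/kg i.m.) and kept on 1.6% isoflurane, head in a stereotaxic frame, and imaged on a microPET Focus 220. Radioligand (212 ± 37 MBq) in saline-ethanol 90:10 was given as an i.v. bolus over 1 min. The 120 min acquisition was reconstructed by FORE/2D FBP with attenuation, scatter and decay correction and coregistered to an MRI template. Regional gray-matter curves were expressed as SUV.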

[13] = radiometabolite analysis of monkey plasma after i.v. radioligand; format: in vivo, rhesus monkey
COX-2 [14] = conditions: read-out: IC50 COX-2 human; cited from earlier work
[15] = baseline of the paired experiment using KTP-Me
[16] = baseline of the paired experiments using PS13
[17] = baseline of the paired experiment with MC1

- time of peak brain radioactivity of [11C]PS13 after administration of blocker (COX-1 [5]; MC1 0.3 mg/kg i.v.): 3.5 min
- peak whole-brain radioactivity of [11C]PS13 after administration of blocker (COX-1 [5]): 4.86 SUV
- reduction of [11C]PS13 brain regional VT values by preadministration (COX-1 [6]; PS13 1 mg/kg): no effect
Molecule: COc1cc(NCc2cccs2)nc(-c2ccc(S(C)(=O)=O)cc2)n1 [MC1, 6-methoxy-2-(4-(methylsulfonyl)phenyl)-N-(thiophen-2-ylmethyl)pyrimidin-4-amine, reference compound]
- fold lower potency for inhibiting COX-1 than COX-2 (COX-1 [2]; monkey): > 1000 fold
- fold lower potency for inhibiting COX-1 than COX-2 (COX-1 [4]; human): > 1000 fold

- whole-brain radioactivity of [11C]PS13 after administration of blocker (COX-1 [5]): 1.09 SUV
- peak whole-brain radioactivity of [11C]PS13 after administration of blocker (COX-1 [5]): 4.14 SUV
- VND of [11C]PS13 (x-axis intercept of Lassen plot), by blocker experiment (COX-1 [6]): 1.8 mL/cm^3
- COX-1 occupancy (slope of Lassen plot) (COX-1 [6]; PS13 1 mg/kg, KTP-Me 3 mg/kg i.v., radioligand [11C]PS13): 72 ± 4%
Molecule: COC(=O)[C@@H](C)c1cccc(C(=O)c2ccccc2)c1 [KTP-Me, (S)-ketoprofen methyl ester, reference compound]

- whole-brain radioactivity of [11C]PS13 after administration of blocker (COX-1 [5]): 1.11 SUV
- peak whole-brain radioactivity of [11C]PS13 after administration of blocker (COX-1 [5]): 3.60 SUV
- VND of [11C]PS13 (x-axis intercept of Lassen plot), by blocker experiment (COX-1 [6]): 2.5 mL/cm^3
- reduction of [11C]PS13 brain regional VT values by preadministration (COX-1 [6]; PS13 1 mg/kg): about 55%
- receptor occupancy at 1 mg/kg (COX-1 [6]; rhesus monkey, iv, read-out: COX-1 occupancy (slope of Lassen plot)): 87 ± 4%
Molecule: COc1ccc(-c2nc(OCC(F)(F)F)nn2-c2ccc(OC)cc2)cc1 [PS13, 1,5-bis(4-methoxyphenyl)-3-(2,2,2-trifluoroethoxy)-1H-1,2,4-triazole]

- radiochemical stability [8]: > 99%
- human fP (n = 3) [9]: 0.036 ± 0.001
- log D (n = 6) [10]: 3.29 ± 0.00
- monkey fP (n = 3) [11]: 0.042 ± 0.001
- decline of whole-brain radioactivity from peak [12]: 85%
- radioactivity concentration in whole brain [12]: 0.62 SUV
- peak radioactivity concentration in whole brain ([12]; rhesus monkey): 4.26 SUV
- time of peak radioactivity concentration in whole brain ([12]; rhesus monkey): 1.75 min
Molecule: COc1ccc(-c2nc(O[11CH3])nn2-c2ccc(OC)cc2)cc1 [[^11C]PS1]

- radiochemical stability [8]: > 99%
- radioactivity in plasma that was parent radioligand ([13]; by about 25 min after i.v. injection): 50%
- human fP (n = 3) [9]: 0.021 ± 0.000
- log D (n = 6) [10]: 3.26 ± 0.01
- monkey fP (n = 3) [11]: 0.039 ± 0.001
- decline of whole-brain radioactivity from peak [12]: 74%
- radioactivity concentration in whole brain [12]: 1.05 SUV
- peak radioactivity concentration in whole brain ([12]; rhesus monkey): 4.11 SUV
- time of peak radioactivity concentration in whole brain ([12]; rhesus monkey): 7 min
- radioactivity in skull on brain image (radiodefluorination) ([12]; rhesus monkey): uptake of radioactivity in skull
Molecule: [2H]C([2H])([18F])Oc1nc(-c2ccc(OC)cc2)n(-c2ccc(OC)cc2)n1 [[^2H2,^18F]PS2]

- decline of whole-brain radioactivity from peak (COX-1 [5]; [15]): 43%
- radioactivity in whole brain (COX-1 [5]; [15]): 1.65 SUV
- decline of whole-brain radioactivity from peak (COX-1 [5]; [16]): 36%
- radioactivity in whole brain (COX-1 [5]; [16]): 1.88 SUV
- peak radioactivity in whole brain (COX-1 [5]; [15]): 2.90 SUV
- peak uptake of radioactivity in brain (COX-1 [5]; [17]): 3.73 SUV
- time of peak uptake of radioactivity in brain (COX-1 [5]; [17]): 3.5 min
- peak radioactivity in whole brain (COX-1 [5]; [16]): 2.92 SUV
- radiochemical stability [8]: > 99%
- radioactivity in plasma represented by each species ([13]; 90 min after i.v. injection of [11C]PS13, radio-HPLC): 48.9%
- radioactivity in plasma represented by unchanged radioligand ([13]; at 90 min, baseline and self-block experiments): about 50%
- human fP (n = 3) [9]: 0.002 ± 0.000
- log D (n = 6) [10]: 4.26 ± 0.04
- identifiability (SE) of VT (COX-1 [6]; all examined brain regions, Logan graphical analysis): 0.1–1.8%
- radioactivity uptake in brain specifically bound to COX-1 (COX-1 [6]; pharmacological preblock experiments, monkey): about 55%
- monkey fP (n = 3) [11]: 0.011 ± 0.001
- decline of whole-brain radioactivity from peak [12]: 54%
Molecule: COc1ccc(-c2nc(OCC(F)(F)F)nn2-c2ccc(OC)cc2)cc1 [[^11C]PS13, [^11C]1,5-bis(4-methoxyphenyl)-3-(2,2,2-trifluoroethoxy)-1H-1,2,4-triazole]

The next lines start with the molecule.

Molecule: C[C@@H](C(=O)O)c1cccc(C(=O)c2ccccc2)c1 (single isomer, unassigned) [R-enantiomer of KTP]
- potency for inhibiting COX-1 (COX-1 [1]): negligible potency

Molecule: C[C@H](C(=O)O)c1cccc(C(=O)c2ccccc2)c1 [KTP, (S)-ketoprofen, reference compound]
- IC50 (COX-1 [2]): 1 nM
- IC50 (COX-2 [3]): 400 nM
- IC50 (COX-1 [4]; read-out: IC50 COX-1 human): 20 nM
- IC50 (COX-1 [4]; read-out: IC50 for inhibiting human COX-1): 47 nM

Molecule: [^11C]-Ketoprofen [[^11C]KTP]
- brain penetrance [7]: poorly brain-penetrant

Molecule: COc1ccc(-c2nc(OCF)nn2-c2ccc(OC)cc2)cc1 [[^2H2,^18F]PS2]
- IC50 (COX-1 [2]): 3.6 ± 1 nM
- IC50 (COX-2 [3]): > 1000 nM
- IC50 (COX-1 [4]; read-out: IC50 COX-1 human): 4 ± 2 nM

Molecule: COc1ccc(-c2nc(OC)nn2-c2ccc(OC)cc2)cc1 [[^11C]PS1]
- IC50 (COX-1 [2]): 4.6 ± 1.3 nM
- IC50 (COX-2 [3]): > 1000 nM
- IC50 (COX-2 [14]): > 1000 nM
- IC50 (COX-1 [4]; read-out: IC50 COX-1 human): 5 ± 5.2 nM
